Results on 74 sequences are retold here after the array DNA melting data of Ke et al. (doi:10.1101/2024.01.08.574731).

Series [1] is described as follows: folding enthalpy; higher = less favourable; fluorescence melt of hairpins on a sequencing array, two-state fit. As to conditions: sodium 0.088 M. The method, boiled down:
(§1)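 Folding enthalpy and melting temperature were estimated with bootstrapped two-state fits and combined across four replicates by inverse-variance weighting, with fitted temperatures raised by 9.35 °C to match UV melts. The data were Cy3 fluorescence of library hairpins, with annealed Cy3 and quencher oligos, on a sequenced MiSeq flow cell in 50 mM Na-HEPES pH 8.0, 25 mM NaCl, imaged in 2.5 °C steps up to 60 °C and normalised to pre-quench Cy3 and control constructs.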

Series [2] can be described thus: melting temperature; fluorescence melt of hairpins on a sequencing array, two-state fit, raised by 9.35 °C to match UV melts. As to conditions: sodium 0.088 M. The essentials: as §1

CGGGACGGAAACGTCCG (((.(((....)))))): the folding enthalpy in series [1] was -12.9 kcal/mol. Also, the Tm in series [2] is 57.9 °C.
The matching figures for CGGGACGGAAACGTTCCG (((.(((....))).))): -37.8 kcal/mol and 59.4 °C.
The matching figures for CGGGCGGAAACGCCACCG ((((((....)))..))): -9.3 kcal/mol and 42.4 °C.
The matching figures for CGGGCGGAAACGCCCCG ((((((....))).))): -8.53 kcal/mol and 59.6 °C.
Turning to CGGGCGGAAACGCGCCG ((((((....))).))), in series [1], the folding enthalpy is -16.6 kcal/mol. In series [2], the Tm is 55.5 °C.
On to CGGGGCCGGAAACGGCCG (((..(((....)))))), for which the folding enthalpy in series [1] is -4.87 kcal/mol. Moreover, in series [2], the Tm came out at 53.8 °C.
The matching figures for CGGGTCCGGAAACGGCCG (((..(((....)))))): -14.3 kcal/mol and 47.5 °C.
The matching figures for CGGGTTCGGAAACGACCG (((..(((....)))))): -19.9 kcal/mol and 39.4 °C.
In the case of CGGTCACGGAAACGTCCG (((..(((....)))))), in series [1], the folding enthalpy was -10.3 kcal/mol. The Tm in series [2] turned out to be 38.7 °C.
Regarding CGGTCGGAAACGAAGCCG ((((((....)))..))), the folding enthalpy in series [1] is -24.1 kcal/mol. For the same sequence, in series [2], the Tm came out at 38.1 °C.
With CGGTCGGAAACGATGCCG ((((((....)))..))), the folding enthalpy in series [1] is -22.1 kcal/mol. In addition, in series [2], the Tm is 38.6 °C.
For the sequence CGGTGACGGAAACGTCCG (((..(((....)))))), in series [1], the folding enthalpy is -12 kcal/mol. The Tm in series [2] came out at 44.3 °C.
Taken in the same sequence, the figures for CGGTGCGGAAACGCCCG (((.(((....)))))) were -30.8 kcal/mol and 58 °C.
Taken in the same sequence, the figures for CGGTGGAAACACCG (((((....))))) were -26.1 kcal/mol and 68 °C.
Take CGTAAACGGAAACGTACG (((..(((....)))))): in series [1], the folding enthalpy is -23.5 kcal/mol. For the same sequence, the Tm in series [2] was determined as 34.8 °C.
The matching figures for CGTAACGGAAACGTACG (((.(((....)))))): -31 kcal/mol and 44.3 °C.
The matching figures for CGTACCGGAAACGGGACG (((.(((....))).))): -36.4 kcal/mol and 64.8 °C.
The matching figures for CGTACGCGGAAACGCACG (((..(((....)))))): -13.5 kcal/mol and 40.7 °C.
On to CGTACGGAAACGTACACG ((((((....)))..))), for which the folding enthalpy in series [1] was -11.5 kcal/mol. In series [2], the Tm came to 39.9 °C.
The matching figures for CGTACGGAAACGTCTACG ((((((....)))..))): -14.7 kcal/mol and 30.7 °C.
Turning to CGTACGGAAACGTGACG ((((((....))).))), in series [1], the folding enthalpy is -25.9 kcal/mol. For the same sequence, in series [2], the Tm amounted to 41.1 °C.
Turning to CGTACGGAAACGTGGACG ((((((....)))..))), in series [1], the folding enthalpy was -15.1 kcal/mol. Further, the Tm in series [2] was 35.2 °C.
On to CGTACGGAAACGTTGACG ((((((....)))..))), for which the folding enthalpy in series [1] is -16.5 kcal/mol. Further, the Tm in series [2] stood at 36.3 °C.
In the case of CGTAGACGGAAACGTACG (((..(((....)))))), the folding enthalpy in series [1] is -16.7 kcal/mol. In addition, the Tm in series [2] was 36.9 °C.
Regarding CGTAGCGGAAACGCAACG (((.(((....))).))), the folding enthalpy in series [1] is -29.5 kcal/mol. Further, in series [2], the Tm turned out to be 53 °C.
The matching figures for CGTAGCGGAAACGCGACG (((.(((....))).))): -31 kcal/mol and 59.1 °C.
The matching figures for CGTAGGAAACTACG (((((....))))): -21 kcal/mol and 48.2 °C.
Taken in the same sequence, the figures for CGTATACGGAAACGTACG (((..(((....)))))) were -27.7 kcal/mol and 33 °C.
Turning to CGTATCCGGAAACGGACG (((..(((....)))))), the folding enthalpy in series [1] is -13.8 kcal/mol. The Tm in series [2] was 32.5 °C.
The matching figures for CGTATCGGAAACGACACG (((.(((....))).))): -31.2 kcal/mol and 42.6 °C.
Taken in the same sequence, the figures for CGTATCGGAAACGAGACG (((.(((....))).))) were -35.2 kcal/mol and 53.3 °C.
Taken in the same sequence, the figures for CGTCCGGAAACGGCGACG ((((((....)))..))) were -13.6 kcal/mol and 46.7 °C.
CGTCCGGAAACGGGACG ((((((....))).))): in series [1], the folding enthalpy was -30.4 kcal/mol. For the same sequence, the Tm in series [2] was determined as 55.8 °C.
In the case of CGTCCGGAAACGGGGACG ((((((....)))..))), the folding enthalpy in series [1] was -25 kcal/mol. Also, the Tm in series [2] came to 48.3 °C.
Taken in the same sequence, the figures for CGTCCGGAAACGGTGACG ((((((....)))..))) were -21.9 kcal/mol and 41 °C.
The matching figures for CGTCGCCGGAAACGGACG (((..(((....)))))): -17.8 kcal/mol and 47.1 °C.
The matching figures for CGTCTTCGGAAACGAACG (((..(((....)))))): -11.3 kcal/mol and 29.8 °C.
Turning to CGTGAACGGAAACGTACG (((..(((....)))))), the folding enthalpy in series [1] is -21.1 kcal/mol. For the same sequence, the Tm in series [2] came to 35.3 °C.
The matching figures for CGTGACGGAAACGTAACG (((.(((....))).))): -37.4 kcal/mol and 50.3 °C.
The matching figures for CGTGACGGAAACGTGACG (((.(((....))).))): -26.2 kcal/mol and 48.9 °C.
Taken in the same sequence, the figures for CGTGATCGGAAACGAACG (((..(((....)))))) were -8.71 kcal/mol and 28.6 °C.
Turning to CGTGCCCGGAAACGGACG (((..(((....)))))), in series [1], the folding enthalpy is -14.8 kcal/mol. Moreover, the Tm in series [2] was 32.9 °C.
The matching figures for CGTGCGGAAACGCGAACG ((((((....)))..))): -23.3 kcal/mol and 47.6 °C.
The matching figures for CGTGCGGAAACGCTAACG ((((((....)))..))): -20 kcal/mol and 43.5 °C.
Consider CGTGGCGGAAACGCAACG (((.(((....))).))), for which the folding enthalpy in series [1] was -38.7 kcal/mol. Also, in series [2], the Tm amounted to 56.8 °C.
For the sequence CGTGTCGGAAACGAGACG (((.(((....))).))), the folding enthalpy in series [1] is -36 kcal/mol. Also, the Tm in series [2] was 51.7 °C.
As for CGTTACGGAAACGTTACG (((.(((....))).))), the folding enthalpy in series [1] was -26.9 kcal/mol. Further, in series [2], the Tm was 48 °C.
As for CGTTCGGAAACGAAACG ((((((....))).))), the folding enthalpy in series [1] is -27.8 kcal/mol. For the same sequence, the Tm in series [2] worked out at 45.8 °C.
The matching figures for CGTTCGGAAACGACGACG ((((((....)))..))): -15.9 kcal/mol and 37.5 °C.
Regarding CGTTCGGAAACGAGACG ((((((....))).))), in series [1], the folding enthalpy is -24.1 kcal/mol. Further, the Tm in series [2] is 39 °C.
The matching figures for CGTTCGGAAACGAGTACG ((((((....)))..))): -18.8 kcal/mol and 35.9 °C.
The matching figures for CGTTGCGGAAACGCACG (((.(((....)))))): -21.4 kcal/mol and 52.8 °C.
The matching figures for CGTTGGAAACAACG (((((....))))): -30.3 kcal/mol and 52.9 °C.
For CTAAGGAAACTTAG (((((....))))), the folding enthalpy in series [1] is -10.7 kcal/mol. Besides, the Tm in series [2] was found to be 29.8 °C.
As for CTAATGAAAATTAG (((((....))))), the folding enthalpy in series [1] was -7.43 kcal/mol. Further, the Tm in series [2] stood at 26 °C.
Taken in the same sequence, the figures for CTACTGAAAAGTAG (((((....))))) were -13.5 kcal/mol and 44.3 °C.
For the sequence CTAGTGAAAACTAG (((((....))))), in series [1], the folding enthalpy was -15 kcal/mol. Moreover, the Tm in series [2] is 42.4 °C.
The matching figures for CTCACGAAAGTGAG (((((....))))): -22.2 kcal/mol and 61 °C.
Taken in the same sequence, the figures for CTCCGGAAACGGAG (((((....))))) were -24 kcal/mol and 55.1 °C.
Take CTGAGGAAACTCAG (((((....))))): the folding enthalpy in series [1] is -20.1 kcal/mol. Further, the Tm in series [2] was 47.1 °C.
The matching figures for CTTATGAAAATAAG (((((....))))): -11.4 kcal/mol and 25.1 °C.
Taken in the same sequence, the figures for CTTCCGAAAGGAAG (((((....))))) were -21.3 kcal/mol and 55.8 °C.
The matching figures for CTTGAGAAATCAAG (((((....))))): -11.1 kcal/mol and 35.6 °C.
Consider GAAAAAGGAAACTTTTTC (((((((....))))))), for which, in series [1], the folding enthalpy is -39.7 kcal/mol. Also, the Tm in series [2] stood at 46 °C.
With GAAAACACGAAAGTGTTC (((..(((....)))))), the folding enthalpy in series [1] was -11.9 kcal/mol. Besides, the Tm in series [2] came out at 35.9 °C.
Taken in the same sequence, the figures for GAAAACGAAAGTTGATTC ((((((....)))..))) were -17.8 kcal/mol and 33.6 °C.
The matching figures for GAAAACGCGAAAGCGTTC (((..(((....)))))): -8.84 kcal/mol and 41.1 °C.
Taken in the same sequence, the figures for GAAAACGGAAACGTTCTC ((.((((....)))).)) were -12.7 kcal/mol and 30.4 °C.
For the sequence GAAAAGGGAAACTTTTTC (((((.(....).))))), the folding enthalpy in series [1] is -11.5 kcal/mol. Moreover, the Tm in series [2] was 29.6 °C.
Taken in the same sequence, the figures for GAAAATCCGAAAGGATTC (((..(((....)))))) were -11.8 kcal/mol and 33.4 °C.
As to GAAAATGGAAACATTTTC (((((((....))))))), the folding enthalpy in series [1] was -44.6 kcal/mol. Moreover, the Tm in series [2] was found to be 51 °C.
The matching figures for GAAACCCGAAAGGGCTTC (((.(((....))).))): -24.9 kcal/mol and 46.4 °C.
The matching figures for GAAACCCGAAAGGGGTTC (((.(((....))).))): -29 kcal/mol and 59.2 °C.
Consider GAAACCGAAAGGTATTC ((((((....))).))), for which the folding enthalpy in series [1] was -14.1 kcal/mol. For the same sequence, in series [2], the Tm worked out at 31.6 °C.
